18 compounds from ChEMBL document CHEMBL2086366, “Chemical optimization of new ligands of the low-density lipoprotein receptor as potential vectors for central nervous system targeting” (J Med Chem, 2012) can be followed below.

Where a SMILES comes first, the peptide text is derived from it. Bridges are numbered along the chain shown (N, C = ends).

For one series, the target named is Low-density lipoprotein receptor (Homo sapiens) (UniProt P01130). The series can be described thus: Displacement of S-tagged Ac-DSGL[CMPRLRGC]cDPR-NH2 from human DsRed2-fused LDLR expressed in CHO cells at 10 uM after 1 hr by FRET assay. In kind it is cell-based.
Sequence of Low-density lipoprotein receptor (Homo sapiens) (P01130 whole entry, the tested form may be a part): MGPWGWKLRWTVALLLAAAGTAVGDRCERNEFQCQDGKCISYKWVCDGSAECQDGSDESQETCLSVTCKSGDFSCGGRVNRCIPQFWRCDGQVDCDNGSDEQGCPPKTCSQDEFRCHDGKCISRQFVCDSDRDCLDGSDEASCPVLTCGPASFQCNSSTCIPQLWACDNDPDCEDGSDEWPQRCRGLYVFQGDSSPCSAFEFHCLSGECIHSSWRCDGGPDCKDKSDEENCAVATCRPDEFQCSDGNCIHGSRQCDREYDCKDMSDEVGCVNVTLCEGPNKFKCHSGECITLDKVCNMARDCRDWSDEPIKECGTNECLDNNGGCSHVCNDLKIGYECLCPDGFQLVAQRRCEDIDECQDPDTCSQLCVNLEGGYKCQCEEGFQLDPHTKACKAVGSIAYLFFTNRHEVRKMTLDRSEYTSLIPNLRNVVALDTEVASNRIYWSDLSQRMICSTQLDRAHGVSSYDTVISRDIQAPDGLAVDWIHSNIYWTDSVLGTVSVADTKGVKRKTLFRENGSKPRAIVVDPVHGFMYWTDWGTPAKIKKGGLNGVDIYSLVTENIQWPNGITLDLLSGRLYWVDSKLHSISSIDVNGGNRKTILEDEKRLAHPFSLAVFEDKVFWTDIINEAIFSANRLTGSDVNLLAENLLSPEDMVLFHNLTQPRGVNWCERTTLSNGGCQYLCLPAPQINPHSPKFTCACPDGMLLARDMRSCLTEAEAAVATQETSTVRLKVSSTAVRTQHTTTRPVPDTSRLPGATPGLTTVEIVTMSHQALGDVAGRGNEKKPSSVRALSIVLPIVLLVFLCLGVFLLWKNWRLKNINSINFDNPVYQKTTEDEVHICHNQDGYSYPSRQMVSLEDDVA
Settings: not given; call rule not given here
In short, it runs like this:
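CHO cells stably expressing hLDLR-DsRed2 (Ham-F12, 5% FBS, Geneticin) at 800 000 cells/well were incubated in triplicate with S-tagged reference peptide (10 μM) plus test peptide (10 μM) in Ham-F12/1% BSA, 1 h, 37 °C. Scrambled and untagged peptide controls were included; values are means of at least three points.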
As for `CSCC[C@@H]1NC(=O)[C@@H](NC(=O)[C@H](CC(C)C)NC(=O)CNC(=O)[C@H](CO)NC(=O)[C@H](C)NC(C)=O)CSSC[C@@H](C(=O)N[C@@H](CC(=O)O)C(=O)N2CCC[C@H]2C(=O)N[C@@H](CCCNC(=N)N)C(N)=O)NC(=O)CNC(=O)[C@H](CCCNC(=N)N)NC(=O)[C@H](CC(C)C)NC(=O)[C@H](CCCNC(=N)N)NC(=O)[C@@H]2CCCN2C1=O` (Ac-ASGLCMPRLRGCDPR-NH2; disulfide 5-12), the inhibition is 55%.
The same measure, in the same setting: as for `CSCC[C@@H]1NC(=O)[C@@H](NC(=O)[C@H](CC(C)C)NC(=O)CNC(=O)[C@H](CO)NC(=O)[C@H](CC(=O)O)NC(C)=O)CSSC[C@@H](C(=O)N[C@@H](CC(=O)O)C(=O)N2CCC[C@H]2C(=O)N[C@@H](CCCNC(=N)N)C(N)=O)NC(=O)CNC(=O)[C@H](CCCNC(=N)N)NC(=O)[C@H](CC(C)C)NC(=O)[C@H](CCCNC(=N)N)NC(=O)[C@H](C)NC1=O` (Ac-DSGLCMARLRGCDPR-NH2; disulfide 5-12), the figure is 3%.
`CSCC[C@@H]1NC(=O)[C@@H](NC(=O)[C@H](CC(C)C)NC(=O)CNC(=O)[C@H](CO)NC(=O)[C@H](CC(=O)O)NC(C)=O)CSSC[C@@H](C(=O)N[C@@H](CC(=O)O)C(=O)N2CCC[C@H]2C(=O)N[C@@H](CCCNC(=N)N)C(N)=O)NC(=O)CNC(=O)[C@H](CCCNC(=N)N)NC(=O)[C@H](CC(C)C)NC(=O)[C@H](CCCNC(=N)N)NC(=O)[C@@H]2CCCN2C1=O`: the inhibition was found to be 55%.
The same measure, in the same setting: as for `CSCC[C@@H]1NC(=O)[C@@H](NC(=O)[C@H](CC(C)C)NC(=O)CNC(=O)[C@H](CO)NC(=O)[C@H](CC(=O)O)NC(C)=O)CSSC[C@@H](C(=O)N[C@@H](CC(=O)O)C(=O)N[C@@H](C)C(=O)N[C@@H](CCCNC(=N)N)C(N)=O)NC(=O)CNC(=O)[C@H](CCCNC(=N)N)NC(=O)[C@H](CC(C)C)NC(=O)[C@H](CCCNC(=N)N)NC(=O)[C@@H]2CCCN2C1=O` (Ac-DSGLCMPRLRGCDAR-NH2; disulfide 5-12), the figure is 52%.
Same read-out and setting: as for Ac-DSGLCMPRLRGADPR-NH2, the figure is 0%; as for `CSCC[C@@H]1NC(=O)[C@@H](NC(C)=O)CSSC[C@@H](C(N)=O)NC(=O)CNC(=O)[C@H](CCCNC(=N)N)NC(=O)[C@@H]2CCCN2C1=O` (Ac-CMPRGC-NH2; disulfide 1-6), 39%; as for Ac-DSGLSMPRLRGSDPR-NH2, 0%.
As to `CSCC[C@@H]1NC(=O)[C@@H](NC(=O)[C@H](CC(C)C)NC(=O)[C@H](C)NC(=O)[C@H](CO)NC(=O)[C@H](CC(=O)O)NC(C)=O)CSSC[C@@H](C(=O)N[C@@H](CC(=O)O)C(=O)N2CCC[C@H]2C(=O)N[C@@H](CCCNC(=N)N)C(N)=O)NC(=O)CNC(=O)[C@H](CCCNC(=N)N)NC(=O)[C@H](CC(C)C)NC(=O)[C@H](CCCNC(=N)N)NC(=O)[C@@H]2CCCN2C1=O` (Ac-DSALCMPRLRGCDPR-NH2; disulfide 5-12), the inhibition came out at 58%.
Same read-out and setting: to `CSCC[C@@H]1NC(=O)[C@@H](NC(=O)[C@H](CC(C)C)NC(=O)CNC(=O)[C@H](C)NC(=O)[C@H](CC(=O)O)NC(C)=O)CSSC[C@@H](C(=O)N[C@@H](CC(=O)O)C(=O)N2CCC[C@H]2C(=O)N[C@@H](CCCNC(=N)N)C(N)=O)NC(=O)CNC(=O)[C@H](CCCNC(=N)N)NC(=O)[C@H](CC(C)C)NC(=O)[C@H](CCCNC(=N)N)NC(=O)[C@@H]2CCCN2C1=O` (Ac-DAGLCMPRLRGCDPR-NH2; disulfide 5-12) belongs 20%.
Same read-out and setting: as for `CSCC[C@@H]1NC(=O)[C@@H](NC(=O)[C@H](CC(C)C)NC(=O)CNC(=O)[C@H](CO)NC(=O)[C@H](CC(=O)O)NC(C)=O)CSSC[C@@H](C(=O)N[C@@H](CC(=O)O)C(=O)N2CCC[C@H]2C(=O)N[C@@H](CCCNC(=N)N)C(N)=O)NC(=O)CNC(=O)[C@H](CCCNC(=N)N)NC(=O)[C@H](C)NC(=O)[C@H](CCCNC(=N)N)NC(=O)[C@@H]2CCCN2C1=O` (Ac-DSGLCMPRARGCDPR-NH2; disulfide 5-12), the figure is 35%.
The same measure, in the same setting: as for `CSCC[C@@H]1NC(=O)[C@@H](NC(=O)[C@H](CC(C)C)NC(=O)CNC(=O)[C@H](CO)NC(=O)[C@H](CC(=O)O)NC(C)=O)CSSC[C@@H](C(=O)N[C@@H](CC(=O)O)C(=O)N2CCC[C@H]2C(=O)N[C@@H](CCCNC(=N)N)C(N)=O)NC(=O)CNC(=O)[C@H](CCCNC(=N)N)NC(=O)[C@H](CC(C)C)NC(=O)[C@H](C)NC(=O)[C@@H]2CCCN2C1=O` (Ac-DSGLCMPALRGCDPR-NH2; disulfide 5-12), the figure is 0%.

Test system in the next series: not listed separately
The series can be described thus: Half life in Swiss mouse plasma. In kind it is ADME, cell-free.
Settings: not given
In short, it runs like this:
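Peptide in 0.9% NaCl was spiked into freshly collected Swiss mouse blood at 2 μM nominal (n = 3) and kept at 37 °C for 0, 0.5, 1, 2, 5 and 8 h. Plasma was separated, acidified with formic acid, and protein precipitated with acetonitrile. Analysis was by LC-MS/MS (positive ESI), LLOQ 25-50 nM.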
Compound `CSCC[C@@H]1NC(=O)[C@H](NC(C)=O)C(C)(C)SSC[C@@H](C(N)=O)NC(=O)CNC(=O)[C@H](CCCNC(=N)N)NC(=O)[C@H](CC(C)C)NC(=O)[C@H](CCCNC(=N)N)NC(=O)[C@@H]2CCCCN2C1=O` had a half-life of 1.7 h.
On to `CSCC[C@@H]1NC(=O)[C@H](NC(C)=O)CSSC[C@@H](C(N)=O)NC(=O)CNC(=O)[C@H](CCCNC(=N)N)NC(=O)[C@H](CC(C)C)NC(=O)[C@H](CCCNC(=N)N)NC(=O)[C@@H]2CSCN2C1=O`, for which the half-life was 1.8 h. This half-life and that of the compound before are within 1.5-fold of each other.
Same read-out and setting: as for `CSCC[C@@H]1NC(=O)[C@@H](NC(C)=O)C(C)(C)SSC[C@@H](C(N)=O)NC(=O)CNC(=O)[C@H](CCCNC(=N)N)NC(=O)[C@H](CC(C)C)NC(=O)[C@H](CCCNC(=N)N)NC(=O)[C@@H]2CCCCN2C1=O`, the figure is 2.99 h; as for `CSCC[C@@H]1NC(=O)[C@H](NC(C)=O)CSSC[C@@H](C(N)=O)NC(=O)CNC(=O)[C@H](CCCNC(=N)N)NC(=O)[C@H](CC(C)C)NC(=O)[C@H](CCCNC(=N)N)NC(=O)[C@@H]2CCCN2C1=O`, 3.03 h; as for `CSCC[C@@H]1NC(=O)[C@@H](NC(C)=O)C(C)(C)SSC[C@@H](C(N)=O)NC(=O)CN(C)C(=O)[C@H](CCCNC(=N)N)NC(=O)[C@H](CC(C)C)NC(=O)[C@H](CCCNC(=N)N)NC(=O)[C@@H]2CSCN2C1=O`, 2.9 h.
As to `CSCC[C@@H]1NC(=O)[C@H](NC(C)=O)CSSC[C@@H](C(N)=O)NC(=O)CN(C)C(=O)[C@H](CCCNC(=N)N)NC(=O)[C@H](CC(C)C)NC(=O)[C@H](CCCNC(=N)N)NC(=O)[C@@H]2CSCN2C1=O`, the half-life is 2.26 h.
On the same count and under the same terms, as for `CSCC[C@@H]1NC(=O)[C@@H](NC(C)=O)CSSC[C@@H](C(N)=O)NC(=O)CNC(=O)[C@H](CCCNC(=N)N)NC(=O)[C@H](CC(C)C)NC(=O)[C@H](CCCNC(=N)N)NC(=O)[C@@H]2CCCN2C1=O`, the figure is 1.47 h.

Another series has as its system Mus musculus. Description: Biodistribution in iv dosed dorsal spinal cord of C57-B16 mouse after 10 mins by real time biphoton microscopic analysis. It counts as ADME, organism-based. The note with it: in vivo. In short, it runs like this:
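C57-Bl6 mice (>7 weeks) anesthetized with ketamine-xylazine (100 mg/kg, 10 mg/kg), T13 laminectomy; 200 μL Rhodamine Red-X-labelled peptide (167 μM in DMSO + PBS) given iv, sometimes with 70 kDa fluorescein dextran. Two-photon imaging (840 nm excitation) of superficial dorsal spinal cord (first 100 μm) from 10 min after injection; scrambled peptide and free dye as controls.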
In the case of `CSCC[C@@H]1NC(=O)[C@H](NC(C)=O)CSSC[C@@H](C(N)=O)NC(=O)CNC(=O)[C@H](CCCNC(=N)N)NC(=O)[C@H](CC(C)C)NC(=O)[C@H](CCCNC(=N)N)NC(=O)[C@@H]2CCCN2C1=O`, the Drug uptake entry is given as “Active”.

By inhibition is commonly meant the relative decrease from the control value, in per cent. What is called half-life is how long it takes for the measured level to halve. Read a low half-life as fast loss.
